Experimental data from PMC9494814 (Cell, 2022).
Read-outs that look alike come from different tables or passages of the source.

What was measured:
[1] = tested on: αIIbβ3 WT and αIIbβ3_N305T; assay type: binding; conditions: Expi293F transfectants, L15 medium with 0.1% BSA
In short: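 Expi293F cells with α5 and αV knocked out, transiently co-transfected with αIIb plus β3 or β3_N305T; valproic acid (3 mM) and glucose (0.4%) added at 24 h. At 48 h, cells washed with EDTA-containing L-15/0.1% BSA, then plain assay medium. 10^6 cells/ml incubated with FITC-echistatin and varying test compound, 2 h at 22°C; unwashed flow cytometry. Probe Kd from titration against 5 nM AF647-MBC319.4 Fab. Compound Kd from nonlinear least-squares fits with integrin concentration as a parameter, with error propagation.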

αIIbβ3 WT = αIIbβ3 WT (Homo sapiens, UniProt P05106+P08514); test: MBC319.4 Fab LIBS epitope exposure on αIIbβ3 WT transfectants; assay type: cell-based; conditions: inhibitors at 100x Kd
Sequence of αIIbβ3 WT (P08514 32-887 limits assumed): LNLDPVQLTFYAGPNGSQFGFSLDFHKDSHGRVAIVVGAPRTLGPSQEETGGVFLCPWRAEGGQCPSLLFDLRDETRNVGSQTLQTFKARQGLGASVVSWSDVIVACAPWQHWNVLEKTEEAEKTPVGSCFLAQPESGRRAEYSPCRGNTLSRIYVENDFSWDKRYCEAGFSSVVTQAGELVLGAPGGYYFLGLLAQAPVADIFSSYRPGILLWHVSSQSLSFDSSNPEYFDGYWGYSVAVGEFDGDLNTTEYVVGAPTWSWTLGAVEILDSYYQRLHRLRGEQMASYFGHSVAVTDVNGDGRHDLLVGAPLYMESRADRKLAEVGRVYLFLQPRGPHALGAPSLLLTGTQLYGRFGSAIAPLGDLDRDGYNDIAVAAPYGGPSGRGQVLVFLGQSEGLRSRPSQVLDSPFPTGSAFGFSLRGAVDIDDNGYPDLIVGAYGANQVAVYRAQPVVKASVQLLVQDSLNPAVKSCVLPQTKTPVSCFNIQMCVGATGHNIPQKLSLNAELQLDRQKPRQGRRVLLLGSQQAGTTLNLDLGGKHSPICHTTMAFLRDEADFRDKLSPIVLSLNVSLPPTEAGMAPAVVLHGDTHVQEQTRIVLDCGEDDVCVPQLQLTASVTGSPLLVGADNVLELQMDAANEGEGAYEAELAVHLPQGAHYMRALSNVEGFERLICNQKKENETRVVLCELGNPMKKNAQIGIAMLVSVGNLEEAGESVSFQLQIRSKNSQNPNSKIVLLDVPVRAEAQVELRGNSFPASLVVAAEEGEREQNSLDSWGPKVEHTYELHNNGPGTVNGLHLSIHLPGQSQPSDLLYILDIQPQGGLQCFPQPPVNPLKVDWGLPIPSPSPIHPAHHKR
Sequence of αIIbβ3 WT (P08514 891-1039 partner limits assumed): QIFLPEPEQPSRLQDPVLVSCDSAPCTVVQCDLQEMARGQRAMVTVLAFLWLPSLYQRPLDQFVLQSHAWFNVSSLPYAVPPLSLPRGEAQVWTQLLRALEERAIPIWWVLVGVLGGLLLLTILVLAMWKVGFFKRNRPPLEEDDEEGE
Sequence of αIIbβ3 WT (P05106 27-788): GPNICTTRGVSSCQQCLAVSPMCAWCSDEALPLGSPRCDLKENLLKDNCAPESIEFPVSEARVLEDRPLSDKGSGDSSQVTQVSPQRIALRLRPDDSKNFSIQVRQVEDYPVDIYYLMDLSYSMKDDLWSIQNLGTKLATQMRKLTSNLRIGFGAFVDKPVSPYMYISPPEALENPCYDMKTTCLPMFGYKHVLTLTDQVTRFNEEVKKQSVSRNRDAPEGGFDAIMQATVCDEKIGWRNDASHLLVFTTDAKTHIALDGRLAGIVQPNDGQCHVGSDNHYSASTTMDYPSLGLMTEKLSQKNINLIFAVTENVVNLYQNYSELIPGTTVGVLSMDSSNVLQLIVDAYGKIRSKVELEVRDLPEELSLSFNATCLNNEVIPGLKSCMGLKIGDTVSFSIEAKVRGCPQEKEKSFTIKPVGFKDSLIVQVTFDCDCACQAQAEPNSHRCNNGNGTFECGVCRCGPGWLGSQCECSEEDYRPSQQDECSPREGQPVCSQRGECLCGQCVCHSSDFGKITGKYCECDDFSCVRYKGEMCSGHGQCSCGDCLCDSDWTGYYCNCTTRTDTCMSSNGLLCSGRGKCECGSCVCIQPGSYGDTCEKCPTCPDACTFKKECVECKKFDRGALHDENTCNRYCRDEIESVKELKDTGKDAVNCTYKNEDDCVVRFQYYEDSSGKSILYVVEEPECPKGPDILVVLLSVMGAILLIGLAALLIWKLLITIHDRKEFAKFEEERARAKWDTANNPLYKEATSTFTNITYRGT
In short: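 Cells transiently transfected with αIIbβ3 received valproic acid (3 mM final) and glucose (0.4%) at 24 h, and were washed at 48 h in EDTA-containing then plain L-15/0.1% BSA. Cells were incubated with 20 nM Alexa647-MBC319.4 Fab plus inhibitor (Kd from FITC-echistatin competition on WT transfectants) in L15/0.1% BSA, 22°C for 2 h. Read-out was unwashed flow cytometry.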

αIIbβ3_N305T = αIIbβ3_N305T (Homo sapiens, UniProt P05106+P08514, N331T); test: MBC319.4 Fab LIBS epitope exposure on αIIbβ3_N305T transfectants; assay type: cell-based; conditions: αIIbβ3 N305T transfectants, inhibitors at 100x Kd
Sequence of αIIbβ3_N305T (P08514 32-887 limits assumed): as the sequence (P08514 32-887 limits assumed) above
Sequence of αIIbβ3_N305T (P08514 891-1039 partner limits assumed): as the sequence (P08514 891-1039 partner limits assumed) above
Sequence of αIIbβ3_N305T (P05106 27-788 N331T): as the sequence (P05106 27-788) above, with N305T counted along it
In short: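 αIIbβ3_N305T transfectants of α5/αV-knockout Expi293F cells, harvested 48 h post-transfection and EDTA-washed. Incubated with 20 nM Alexa647-labelled MBC319.4 Fab and test compound in L-15 with 0.1% BSA, equilibrated 2 h at 22°C. Fab binding read by flow cytometry without washing, as MFI.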

[2] = molecular target: αIIbβ3 on washed human platelets (Homo sapiens, UniProt P05106+P08514); test: Platelets LIBS exposure assay; assay type: cell-based
Sequence of αIIbβ3 on washed human platelets (P08514 32-887 limits assumed): as the sequence (P08514 32-887 limits assumed) above
Sequence of αIIbβ3 on washed human platelets (P08514 891-1039 partner limits assumed): as the sequence (P08514 891-1039 partner limits assumed) above
Sequence of αIIbβ3 on washed human platelets (P05106 27-788): as the sequence (P05106 27-788) above
In short: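 Blood from drug-free healthy donors was taken into acid-citrate-dextrose. PRP was spun (140xg, 12 min), given PGE1 at 50 ng/ml, pelleted, washed in citrate-dextrose buffer pH 6.5 and resuspended in Tyrode's pH 7.4 with 1% BSA and 1 mM Ca²⁺/Mg²⁺. […] Read-out was unwashed flow cytometry MFI, over three days with two donors.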

[3] = tested on: clot retraction in human PRP; test: Clot retraction in platelet-rich plasma; assay type: cell-based; conditions: thrombin
In short: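 Citrated human PRP pre-incubated 20 min at RT with test compound or buffer (in Tyrode's buffer + 1% BSA) at several concentrations. Glass-tube clot retraction started with thrombin (7.5 U/ml stock) at 37°C and imaged every 15 min. Retraction = 1 − (clot area/whole reaction area). IC50 at 30 and 90 min from a three-parameter inhibitor-response fit. Three runs, PRP from three donors.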

[4] = 2012, cited from earlier work
αIIbβ3 = conditions: patients with acute coronary syndrome ref Cox et al., 2000; cited from earlier work
αIIbβ3 headpiece [5] = molecular target: T1, αIIbβ3 headpiece (Homo sapiens, UniProt P05106+P08514); test: Size-exclusion chromatography; assay type: biochemical; conditions: 10 μM drug
T1 sequence (P08514 32-488 limits assumed): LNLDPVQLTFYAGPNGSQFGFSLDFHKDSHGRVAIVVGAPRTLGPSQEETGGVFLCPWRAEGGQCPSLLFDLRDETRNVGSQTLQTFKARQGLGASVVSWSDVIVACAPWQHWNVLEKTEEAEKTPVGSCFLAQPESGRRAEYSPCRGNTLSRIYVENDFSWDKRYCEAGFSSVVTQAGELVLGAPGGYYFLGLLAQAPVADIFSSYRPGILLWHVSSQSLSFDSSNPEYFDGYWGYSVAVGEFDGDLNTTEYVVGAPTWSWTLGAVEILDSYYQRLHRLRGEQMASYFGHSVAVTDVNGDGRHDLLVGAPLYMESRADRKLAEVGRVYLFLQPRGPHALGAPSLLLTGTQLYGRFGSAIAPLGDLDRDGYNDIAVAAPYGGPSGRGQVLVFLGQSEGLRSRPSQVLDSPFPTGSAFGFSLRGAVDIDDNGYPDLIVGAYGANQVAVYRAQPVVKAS
T1 sequence (P05106 27-498 limits assumed): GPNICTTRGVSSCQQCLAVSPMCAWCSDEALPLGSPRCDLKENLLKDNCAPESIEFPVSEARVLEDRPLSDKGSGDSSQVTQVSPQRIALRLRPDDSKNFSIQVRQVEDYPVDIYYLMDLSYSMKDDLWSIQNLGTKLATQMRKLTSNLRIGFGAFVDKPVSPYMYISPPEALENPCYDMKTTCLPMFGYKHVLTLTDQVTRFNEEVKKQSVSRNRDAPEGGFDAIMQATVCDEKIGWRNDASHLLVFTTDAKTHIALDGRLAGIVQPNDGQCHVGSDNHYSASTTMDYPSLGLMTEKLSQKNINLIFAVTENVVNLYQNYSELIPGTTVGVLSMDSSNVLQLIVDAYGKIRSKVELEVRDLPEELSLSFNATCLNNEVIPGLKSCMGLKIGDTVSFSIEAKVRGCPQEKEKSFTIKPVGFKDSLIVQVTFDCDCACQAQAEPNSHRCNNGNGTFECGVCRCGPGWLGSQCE
In short: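 Superdex 200 column equilibrated with 10 µM test compound in HEPES-buffered saline containing either 1 mM Mg2+/1 mM Ca2+ or 2 mM Mn2+/0.2 mM Ca2+. αIIbβ3 headpiece (30 µg) pre-incubated 30 min at RT with 60 µM compound in matching buffer, then chromatographed. Hydrodynamic radius taken from elution. Two runs, or one, per compound; controls ≥3.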

αIIbβ3 headpiece [6] = molecular target: T1, αIIbβ3 headpiece; conditions: soaked in Mg2+
In short: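 Closed αIIbβ3 headpiece–10E5 Fab crystals stabilised in 15% PEG 8000, 0.2 M ammonium sulfate, 0.1 M Tris-HCl pH 8.9, with glycerol raised in 5% steps to 15%. Compound (0.1-1 mM) added in the final 20% glycerol cryo step, with 1 mM MgCl2/1 mM CaCl2 or 2 mM MnCl2/0.2 mM CaCl2. Soaked 4 h, plunge-frozen in liquid N2. Synchrotron diffraction data collected, then structure refinement.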

WT αIIbβ3 = test: Competition with FITC-echistatin binding to WT αIIbβ3 transfectant in serum; conditions: 95% serum compared to 0.1% BSA
α5β1 = conditions: ref Li et al., 2017; cited from earlier work

In the case of `NCC(=O)Nc1cncc(-c2nn3c(=O)cc(N4CCNCC4)nc3s2)c1` [RUC-4], the “affinity for activated mutant (β3 N305T) compared with WT αIIbβ3” value [1] is reported as “indistinguishable”, the “LIBS (MBC319.4) epitope exposure” value (αIIbβ3 WT) is reported as “no effect on LIBS epitope expression” and the “LIBS (MBC319.4) epitope exposure” value (αIIbβ3_N305T) is reported as “no effect on LIBS epitope expression”. For the same molecule, the “LIBS epitope exposure (integrin extension) on washed platelets” value (“LIBS epitope exposure” for short) ([2]; absence of thrombin) was “no significant effect”, the “LIBS epitope exposure” value ([2]; after activation with thrombin 0.5 U/ml) was “no effect on integrin extension” and the “inhibition of clot retraction” value [3] was “effective”.

In the case of `CCOCc1cc(OC)c(-c2ccc(C[C@H](NC(=O)c3c(F)cccc3F)C(=O)O)cc2)c(OC)c1` [firategrast], the gadolinium-enhanced lesions ([4]; highest dose ref Miller et al.) is listed as “significant decrease”, the gadolinium-enhanced lesions ([4]; lowest dose ref Miller et al.) is listed as “significant increase” and the gadolinium-enhanced lesions ([4]; middle dose ref Miller et al.) is listed as “lack of effect”.

In the case of `CCOC(=O)CCNC(=O)N[C@H]1CCN(c2ccc(C(=N)N)cc2)C1=O` [orbofiban], the “platelet activation markers in treated patients” value (αIIbβ3) is listed as “increased αIIbβ3 conformational change, antibody-stimulated thromboxane B2 production, and CD63 expression”.

In the case of `CCCCS(=O)(=O)N[C@@H](Cc1ccc(OCCCCC2CCNCC2)cc1)C(=O)O` [tirofiban], the “effect on αIIbβ3 headpiece opening in gel filtration” value (αIIbβ3 headpiece [5]; 1 mM Mg2+/1 mM Ca2+) is reported as “caused the headpiece to elute earlier in gel filtration”, the “hydrodynamic radius of αIIbβ3 headpiece” value (αIIbβ3 headpiece [5]; 2 mM Mn2+/0.2 mM Ca2+) is reported as ~ 5.36 nm and the “effect on structure of closed αIIbβ3 headpiece in crystals” value (αIIbβ3 headpiece [6]) is reported as “Ser-123 displaced water 1 to coordinate directly to the MIDAS metal ion”. For the same molecule, the “decrease of affinity in 95% serum” value (WT αIIbβ3) was 1.8 fold, the “LIBS (MBC319.4) epitope exposure” value (αIIbβ3 WT) was “next strongest” and the “LIBS epitope exposure” value ([2]; absence of thrombin) was “Stronger extension”. The “inhibition of clot retraction” value [3] was “effective”.

In the case of fibronectin, the “higher affinity for the open than the closed conformation” value (α5β1) is listed as 6,000 fold.
